Data set [1] has as its target T1, Sphingosine 1-phosphate receptor 2 (Homo sapiens, UniProt O95136). Briefly: Displacement of radio labeled-SIP from human recombinant S1P2 receptor expressed in CHO cell membranes […] by radioligand based competition binding assay. Details: species or system Membrane.
Data set [2] deals with T1, Sphingosine 1-phosphate receptor 2. Description: Antagonist activity at recombinant human S1P2 receptor expressed in CHO cells assessed as EC80 S1P-induced activation incubated for 4 hrs in presence of [35S]GTPgammaS by Topcount reader. The data set is classed as functional, cell-based. Put shortly:
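Membranes from stable lines overexpressing recombinant human S1P2, preincubated with PVT-WGA SPA beads, mixed with compound serial dilutions, [35S]GTPγS and S1P at EC80. Incubated 4 h at room temperature, centrifuged, scintillation counted. Antagonist mode; IC50 as geometric mean of ≥2 runs.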

The target is the same in data set [3]. Briefly: Antagonist activity at human S1P2 receptor expressed in CHO cells assessed as EC80 S1P-induced calcium flux measured for 3 mins by fluorescence assay. It counts as functional, cell-based. Put shortly: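 Same dye-loaded, starved human S1P2-CHO cells; after agonist readout, 15 min at 37 °C, then stimulated with S1P at EC80, fluorescence read 3 min. Max/baseline ratio normalized to vehicle and S1P EC80. 10-point 1/3 dilutions from 20 μM final; IC50 derived; geometric mean of ≥2 runs.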
(In general: Calcium flux is commonly read through the fluorescence of an indicator in the cells.)

The target is the same in data set [4]. Briefly: Agonist activity at human S1P2 receptor expressed in CHO cells assessed as calcium flux measured for 3 mins by fluorescence assay. It counts as functional, cell-based. The following applies: read-out: IC50 (the source's name). Put shortly: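 CHO cells stably overexpressing human S1P2, seeded overnight at 37 °C/5% CO2, washed and starved 1 h in F-12 with 0.1% fatty-acid-free BSA, loaded with Fluo 8 dye with 5 mM probenecid. Compound added, fluorescence read 3 min; max/baseline ratio normalized to vehicle and S1P EC100. 10-point 1/3 dilutions from 23.3 μM final; EC50 derived; geometric mean of ≥2 runs.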

Data set [5] has the same target. Briefly: Antagonist activity at recombinant human S1P2 receptor in HFL1 cells assessed as inhibition of EC80 S1P-induced IL8 release incubated for 16 to 24 hrs in presence of 2% HSA by ELISA. The data set is classed as functional, cell-based. The method in brief:
(§1)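 HFL-1 lung fibroblasts seeded in 96- or 384-well plates, then medium replaced by starvation medium with 1% heat-inactivated FBS, ±1.95% HSA (2% HSA condition), 16–24 h. 10-point 1/3 dilutions, 30 μM top final, 1 h, then S1P at EC80 (without HSA: 1 μM 96-well or 0.5 μM 384-well; with HSA: 5 or 2 μM).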

Data set [6] has the same target. Briefly: Antagonist activity at recombinant human S1P2 receptor in HFL1 cells assessed as inhibition of EC80 S1P-induced IL8 release measured as unbound concentration incubated for 16 to 24 hrs in presence of 2% HSA by ELISA. It counts as functional, cell-based. The following applies: filed as antagonist, time 16-24 hrs. The method in brief:
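IL8 IC50 from the 2% HSA condition converted to free IC50 = IC50 × fu,medium, where fu,medium is estimated from human plasma protein binding fraction unbound and the serum percentage used in the assay.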

Data set [7] in a line: Intrinsic clearance unbound in mouse liver microsomes at 1 uM […] by LC-MS/MS analysis. The data set is classed as ADME, Microsome. On the technique in general: Liver microsomes are a subcellular fraction often used to study metabolism.
For data set [8], the target named is T1, Sphingosine 1-phosphate receptor 2. Description: Antagonist activity at recombinant human S1P2 receptor in HFL1 cells assessed as inhibition of EC80 S1P-induced IL8 release incubated for 16 to 24 hrs in absence of HSA by ELISA. It counts as functional, cell-based. The method in brief:
as §1
(In general: An ELISA detects its analyte on a solid surface through an enzyme-linked reagent.)

Data set [9] can be described thus: Intrinsic clearance unbound in human liver microsomes at 1 uM […] by LC-MS/MS analysis. The data set is classed as ADME, Microsome.
Data set [10] can be described thus: Thermodynamic solubility in FaSSGF at pH 1.6. The data set is classed as physicochemical. The note with it: read-out: Therm_solubility.
Data set [11] can be described thus: Clearance in beagle dog at 1 mg/kg, iv measured up to 24 hrs by LC-MS/MS analysis. The following applies: in vivo. It counts as ADME, organism-based, Canis lupus familiaris. The method in brief: (§2)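 Non-naive male Beagle dogs (n = 3) given 1 mg/kg iv as 10 min infusion; after 3-day washout, oral gavage 5 or 1 mg/kg in PEG400/MC 0.5% or MC 0.5% after ≥12 h fast. Jugular or cephalic blood into lithium heparin to 24 h; plasma analysed. Plasma protein binding: 5 μM compound, 4 h incubation.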

The nature of data set [12]: Volume of distribution at steady state in CD1 mouse at 1 mg/kg, iv measured up to 24 hrs by LC-MS/MS analysis. It counts as ADME, organism-based. The note with it: in vivo, read-out: Vdss. Put shortly:
(§3)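 Male CD1 mice, composite design, n = 6 per route; iv 1 mg/kg in PEG200/water 60/40, oral gavage 5 mg/kg in Tween 80/MC 0.5% or PEG400/MC 0.5% after ≥12 h fast. Li-heparin blood sampled to 24 h, plasma by LC-MS/MS; noncompartmental analysis. Plasma protein binding: 5 μM compound, 4 h incubation.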

Another data set concerns the target CYP3A4 (Homo sapiens, UniProt P08684). Briefly: Inhibition of recombinant CYP3A4 (unknown origin) at 10 uM. The data set is classed as ADME.
Data set [13] in a line: Plasma protein binding Sprague-Dawley rat plasma at 5 uM incubated for 4 hrs. The data set is classed as ADME, cell-free. The following applies: read-out: PPB (converted). The method in brief: (§4)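 Male Sprague-Dawley rats (6–8 weeks), n = 3 per route; iv bolus 1 mg/kg in PEG200/water 60/40; gavage 5 or 10 mg/kg in PEG400/MC 0.5% after ≥12 h fast. Li-heparin plasma sampled to 24 h, LC-MS/MS, noncompartmental analysis. Plasma protein binding: 5 μM compound, 4 h incubation.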

Data set [14] in a line: Half life in beagle dog at 1 mg/kg, iv measured up to 24 hrs by LC-MS/MS analysis. It counts as ADME, organism-based, Canis lupus familiaris. The following applies: in vivo. The method in brief:
as §2

For the next data set, the target named is CYP2C19 (Homo sapiens, UniProt P33261). Description: Inhibition of recombinant CYP2C19 (unknown origin) at 10 uM. It counts as ADME.
A short description of data set [15]: Plasma protein binding beagle dog plasma at 5 uM incubated for 4 hrs. The data set is classed as ADME, cell-free, Canis lupus familiaris. The following applies: read-out: PPB (converted). The method in brief: as §2
A short description of data set [16]: Oral bioavailability in beagle dog at 5 mg/kg measured up to 24 hrs by LC-MS/MS analysis. The data set is classed as ADME, organism-based, Canis lupus familiaris. The note with it: in vivo. The method in brief:
as §2

The nature of data set [17]: Clearance in CD1 mouse at 1 mg/kg, iv measured up to 24 hrs by LC-MS/MS analysis. The data set is classed as ADME, organism-based. The following applies: in vivo. Put shortly: as §3
Data set [18] is described as follows: Clearance in Sprague-Dawley rat at 1 mg/kg, iv measured up to 24 hrs by LC-MS/MS analysis. The following applies: in vivo. The data set is classed as ADME, organism-based. Put shortly: as §4
The nature of data set [19]: Oral bioavailability in Sprague-Dawley rat at 5 mg/kg measured up to 24 hrs by LC-MS/MS analysis. The data set is classed as ADME, organism-based. The following applies: in vivo. The method in brief:
as §4

Data set [20] can be described thus: Half life in Sprague-Dawley rat at 1 mg/kg, iv measured up to 24 hrs by LC-MS/MS analysis. The data set is classed as ADME, organism-based. The following applies: in vivo. The method in brief:
as §4

The target in another data set is CYP2C9 (Homo sapiens, UniProt P11712). Description: Inhibition of recombinant CYP2C9 (unknown origin) at 10 uM. The data set is classed as ADME.
Data set [21] can be described thus: Oral bioavailability in CD1 mouse at 5 mg/kg measured up to 24 hrs by LC-MS/MS analysis. The following applies: in vivo. The data set is classed as ADME, organism-based. Put shortly:
as §3

Data set [22] can be described thus: Plasma protein binding CD1 mouse plasma at 5 uM incubated for 4 hrs. The data set is classed as ADME, cell-free. The following applies: read-out: PPB (converted). The method in brief:
as §3

A short description of data set [23]: Volume of distribution at steady state in beagle dog at 1 mg/kg, iv measured up to 24 hrs by LC-MS/MS analysis. It counts as ADME, organism-based, Canis lupus familiaris. The note with it: in vivo, read-out: Vdss. Put shortly:
as §2

Data set [24] in a line: Thermodynamic solubility in FaSSIF. The data set is classed as physicochemical. The following applies: read-out: Therm_solubility.
Data set [25] in a line: Volume of distribution at steady state in Sprague-Dawley rat at 1 mg/kg, iv measured up to 24 hrs by LC-MS/MS analysis. The data set is classed as ADME, organism-based. The following applies: in vivo, read-out: Vdss. The method in brief:
as §4

Data set [26] is described as follows: Half life in CD1 mouse at 1 mg/kg, iv measured up to 24 hrs by LC-MS/MS analysis. It counts as ADME, organism-based. The note with it: in vivo. Put shortly:
as §3

Converted amounts (≈) assume the structure as drawn.

T1 sequence (O95136 whole entry): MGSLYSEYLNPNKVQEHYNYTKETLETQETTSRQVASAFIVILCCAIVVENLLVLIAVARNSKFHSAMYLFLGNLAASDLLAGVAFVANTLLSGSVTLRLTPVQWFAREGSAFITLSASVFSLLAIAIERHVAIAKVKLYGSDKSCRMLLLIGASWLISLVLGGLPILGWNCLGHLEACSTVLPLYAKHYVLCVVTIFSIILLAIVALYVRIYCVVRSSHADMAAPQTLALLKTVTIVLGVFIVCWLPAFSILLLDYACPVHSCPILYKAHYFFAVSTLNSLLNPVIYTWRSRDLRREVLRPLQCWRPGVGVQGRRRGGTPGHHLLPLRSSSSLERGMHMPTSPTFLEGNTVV
CYP2C9, sequence (P11712 whole entry): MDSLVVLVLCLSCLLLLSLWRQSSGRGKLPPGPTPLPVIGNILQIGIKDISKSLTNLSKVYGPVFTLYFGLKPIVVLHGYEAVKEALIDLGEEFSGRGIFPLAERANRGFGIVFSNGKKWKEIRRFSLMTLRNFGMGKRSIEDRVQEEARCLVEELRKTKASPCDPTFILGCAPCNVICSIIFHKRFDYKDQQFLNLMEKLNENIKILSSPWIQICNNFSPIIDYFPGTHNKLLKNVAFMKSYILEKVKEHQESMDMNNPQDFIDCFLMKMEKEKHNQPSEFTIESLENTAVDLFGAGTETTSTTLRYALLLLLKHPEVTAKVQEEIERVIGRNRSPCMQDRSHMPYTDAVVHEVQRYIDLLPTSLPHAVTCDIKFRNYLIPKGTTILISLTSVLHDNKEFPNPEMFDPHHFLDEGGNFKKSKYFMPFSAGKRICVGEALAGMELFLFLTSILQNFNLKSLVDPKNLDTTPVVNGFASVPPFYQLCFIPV
CYP3A4, sequence (P08684 whole entry): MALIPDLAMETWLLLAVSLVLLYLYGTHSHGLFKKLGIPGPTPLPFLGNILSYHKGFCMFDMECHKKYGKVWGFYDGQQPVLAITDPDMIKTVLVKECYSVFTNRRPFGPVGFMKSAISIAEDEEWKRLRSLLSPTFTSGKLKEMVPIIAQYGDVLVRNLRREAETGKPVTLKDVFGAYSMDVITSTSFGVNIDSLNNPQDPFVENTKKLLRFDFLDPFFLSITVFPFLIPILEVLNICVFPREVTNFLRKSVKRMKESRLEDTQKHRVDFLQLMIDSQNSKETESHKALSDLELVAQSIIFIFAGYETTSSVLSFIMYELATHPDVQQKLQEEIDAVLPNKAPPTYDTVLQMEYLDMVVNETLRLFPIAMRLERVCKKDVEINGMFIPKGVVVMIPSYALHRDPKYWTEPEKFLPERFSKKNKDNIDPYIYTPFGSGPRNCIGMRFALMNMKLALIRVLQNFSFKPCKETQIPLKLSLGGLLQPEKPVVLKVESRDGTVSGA
CYP2C19, sequence (P33261 whole entry): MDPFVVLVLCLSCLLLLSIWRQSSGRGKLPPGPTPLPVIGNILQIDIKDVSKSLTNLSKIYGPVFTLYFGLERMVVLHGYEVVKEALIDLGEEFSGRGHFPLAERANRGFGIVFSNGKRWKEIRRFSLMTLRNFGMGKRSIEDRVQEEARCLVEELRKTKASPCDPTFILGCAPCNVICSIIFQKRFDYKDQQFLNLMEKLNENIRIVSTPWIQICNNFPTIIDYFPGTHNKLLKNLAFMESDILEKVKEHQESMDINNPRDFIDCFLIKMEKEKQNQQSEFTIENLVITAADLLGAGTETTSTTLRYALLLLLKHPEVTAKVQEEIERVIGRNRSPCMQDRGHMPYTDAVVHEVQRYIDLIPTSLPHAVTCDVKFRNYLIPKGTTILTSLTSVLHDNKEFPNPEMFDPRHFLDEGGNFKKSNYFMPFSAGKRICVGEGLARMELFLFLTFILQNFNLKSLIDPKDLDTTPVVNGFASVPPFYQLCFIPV

What is called IC50 is the concentration that inhibits the measured activity by half. As to `Cc1cc(NNC(=O)Nc2cc(Cl)nc(Cl)c2)ncc1-c1cn(C)nc1C`, the results for the 50% inhibitory concentration (IC50) in data set [1], in data set [2] and in data set [3] were 190 nM, 800 nM and more than 1400 nM, respectively. Moreover, the EC50 in [4] is more than 23000 nM.
Turning to `CCOc1cc(NC(=O)NCc2cc(C)c(-c3cn(C)nc3C(F)(F)F)nn2)cc(C)n1`, the IC50 was determined as 242000 nM in [2], 194 nM in data set [5], 54000 nM in data set [3] and 242 nM in [8]. Also, in data set [6], the fIC50 was determined as 15 nM. Besides, the CL free in data set [7] is less than 58.3 mL/min/kg; in data set [9] it was less than 15 mL/min/kg.
A word on the clearance: it is a measure of how efficiently the substance is removed, as volume per time. A lower clearance goes with inefficient removal. One may read the inhibition as the drop in the measured response relative to a control, in per cent. By half-life is commonly meant the time in which the quantity being followed falls by half. For orientation: bioavailability means dose-corrected exposure relative to a reference, in per cent. Lower therefore signals little systemic uptake. As to `CCOc1cc(NC(=O)NCc2cc(C)c(-c3cn(C)nc3C(F)(F)F)nn2)cc(Cl)n1`, the solubility thermodynamic in data set [10] was determined as 5 µg/mL (≈ 10.6 µM); in data set [24], 36 µg/mL (≈ 76.6 µM). The clearance in data set [11] is 7.83 mL/min/kg; in data set [17], 10.3 mL/min/kg; in data set [18], 4.17 mL/min/kg. The IC50 in [2] was 20000 nM; in [5], 45 nM; in data set [3] it was 7700 nM; in data set [8], 20 nM. Besides, the Vd in [12] was determined as 0.49 L/kg; in data set [23], 2.1 L/kg; in data set [25] it was 0.38 L/kg. In addition, the inhibition at 10 µM was determined as 23% at CYP3A4, 61% on CYP2C19 and 58% on CYP2C9. Also, the fraction unbound at 4 h, 5 µM in data set [13] is 0.001; in [15] it was 0.016; in [22], 0.002. The results for the half-life in data set [14], in [20] and in data set [26] were 3.1 h, 1.1 h and 0.55 h, respectively. Further, the bioavailability in data set [16] amounted to 30%; in [19], 10%; in data set [21] it was 20%. Further, the fIC50 in data set [6] came to 1 nM. Also, the CL free in [7] is less than 383 mL/min/kg; in [9] it was less than 43.3 mL/min/kg.
In the case of `Cc1cc(NNC(=O)Nc2cc(Cl)nc(Cl)c2)ncc1-c1cnn(C)c1`, the results for the IC50 in data set [1], in data set [2] and in [3] were 1200 nM, 3400 nM and 2600 nM, respectively. For the same compound, in data set [4], the EC50 is more than 23000 nM.
As for `Cc1cc(CNC(=O)Nc2cc(Cl)nc(OCC(F)F)c2)nnc1-c1cn(C)nc1C(F)(F)F`, the half-inhibitory concentration (IC50) in data set [2] worked out at 36000 nM; in [5], 71 nM; in [3], 7200 nM; in data set [8], 36 nM. In data set [6], the fIC50 worked out at 1.3 nM. The CL free in data set [7] is less than 167 mL/min/kg; in data set [9] it was less than 50 mL/min/kg.
For the compound `CCOc1cc(NC(=O)NCc2cc(C)c(-c3cn(C)nc3C(F)(F)F)nn2)cc(C#N)n1`, the IC50 was 35000 nM in [2], 67 nM in data set [5], 11000 nM in data set [3] and 35 nM in [8]. In [6], the fIC50 came to 3 nM. The figures for the CL free in data set [7] and in data set [9] were less than 105 mL/min/kg and less than 28.3 mL/min/kg, respectively.
